A selection: hits, their analogues and other compounds. The true share with any hit is near 3.2%.
OX1R antag-1 – blocks the human orexin 1 receptor | hit rate 1.8% among 330,000 | OX1R-expressing cells, FRET antagonist read-out | AID 485270 | O43613 | inhibition, % at 6.6 µM; in the data active = inhibition mostly above about 38%, no sharp cut-off; inactive = mostly below about 40%
Target sequence (O43613 whole entry, looked up): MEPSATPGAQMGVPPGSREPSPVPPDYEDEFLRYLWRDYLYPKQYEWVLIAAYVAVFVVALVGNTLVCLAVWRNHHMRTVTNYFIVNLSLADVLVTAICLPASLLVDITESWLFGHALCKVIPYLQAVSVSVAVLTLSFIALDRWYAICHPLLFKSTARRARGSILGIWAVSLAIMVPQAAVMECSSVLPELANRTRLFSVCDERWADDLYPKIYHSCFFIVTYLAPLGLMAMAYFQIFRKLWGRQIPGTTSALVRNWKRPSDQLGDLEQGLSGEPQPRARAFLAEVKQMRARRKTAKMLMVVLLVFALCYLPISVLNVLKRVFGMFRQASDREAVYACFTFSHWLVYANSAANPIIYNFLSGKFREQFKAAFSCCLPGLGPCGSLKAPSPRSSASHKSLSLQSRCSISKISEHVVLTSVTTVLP
CHO parental Ca – counter-screen for OX1R antagonists: effect in parental CHO cells. parental CHO-K1, ATP-induced calcium, Fluo-8 fluorescence. inhibition, % at 5.6 µM. hit rate 0.63% among 330,000;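 active = inhibition above that plate's mean sample inhibition plus 3 SD, cut at about 26% in these data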
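Measured by: calcium-sensitive Fluo-8 fluorescence / Test system: CHO parental line / Controls: ATP-challenged DMSO wells low, unchallenged DMSO wells high / Measure: % inhibition / Compound: single nominal dose of 5.6 µM per compound / Replicates: single well per compound, no replicates / Reagent: ATP as calcium-mobilizing challenge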
OX1R antag-2 – antagonists of human orexin 1 receptor | inhibition, % at 5 µM | AID 434989 | CHO/OX1R cells, Fluo-8 calcium fluorescence, orexin A | hit rate 0.43% among 330,000;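 active = inhibition above its plate's threshold, mean inhibition of all tested compounds on the plate plus 3 SD, cut at about 37% in these data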
GPR7 antag – blocks human GPR7 receptor signaling; hit rate 1.1% among 290,000; AID 1861; P48145; GPR7-expressing cells, fluorescence antagonist assay; inhibition, % at 4.4 µM; in the data active = inhibition above about 16%, passing the limit was not always enough;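 also: cells stimulated with the agonist NPW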
Target sequence (P48145 whole entry, looked up): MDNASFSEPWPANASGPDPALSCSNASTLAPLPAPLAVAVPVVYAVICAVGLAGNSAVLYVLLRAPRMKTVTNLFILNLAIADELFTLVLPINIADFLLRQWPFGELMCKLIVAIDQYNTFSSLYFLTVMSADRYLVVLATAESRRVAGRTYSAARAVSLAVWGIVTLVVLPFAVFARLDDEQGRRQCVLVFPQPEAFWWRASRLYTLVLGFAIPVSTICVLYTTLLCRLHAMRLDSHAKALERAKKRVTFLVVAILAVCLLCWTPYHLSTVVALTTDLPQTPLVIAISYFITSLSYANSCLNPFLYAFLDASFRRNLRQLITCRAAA
TRPML3 ag – agonists of human TRPML3 channel; Q8TDD5; HEK293 TRPML3-YFP, Fluo-8 calcium fluorescence; 100% = the carbachol control signal; activation, % at 3 µM; hit rate 0.29% among 220,000; AID 1448;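 active = activation above its plate's cutoff, the mean activation of the plate's test wells plus 3 SD, cut at about 12% in these data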
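Material: TRPML3-YFP stable HEK293 cells | Dosing: One concentration, 3 µM nominal, 0.3% DMSO | Timing: 125 s total fluorescence read per well | Technique: Fluo-8 calcium dye fluorescence, ex 470-495, em 515-575 nm | Measure: Percent activation from peak-to-basal fluorescence ratio, scaled between DMSO and carbachol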
TRPN1 ag – agonists of zebrafish TRPN1 channel; HEK293 zebrafish TRPN1-YFP, Fluo-8 calcium fluorescence; 100% = response to 87 µM carbachol; activation, % at 3 µM; hit rate 0.18% among 220,000;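 active = activation above its plate's cutoff, the mean activation of test wells on that plate plus 3 SD, cut at about 19% in these data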
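Material: zebrafish TRPN1-YFP in HEK293 cells; Doses: single test compound dose, 3 µM nominal, 0.3% DMSO; Timing: dye loading 1 h at 37 °C, then 30 min room temperature; Technique: intracellular calcium fluorescence with Fluo-8; Benchmarks: high carbachol 87 µM, low DMSO alone.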
Large screens that a line does not name were inactive.

COc1cccc(C(=O)Nc2nnc(SCC(=O)Nc3ccc(NC(C)=O)cc3)s2)c1	none (no result: TRPML3 ag, TRPN1 ag)
COc1cc(OC)cc(C(=O)NC(=S)NNC(=O)[C@H]2C[C@@H]2c2ccccc2)c1	TRPML3 ag 19, TRPN1 ag 34
COc1ccc(C(=O)/C=C2/c3ccccc3CC(C)(C)N2C)cc1OC	none
O=C(COC(=O)c1ccc(Cl)nc1)NNC(=O)c1ccc(Cl)cc1	none (no result: GPR7 antag, TRPML3 ag, TRPN1 ag)
COc1ccc(-c2ccnc3cc(C(=O)O)nn23)cc1	OX1R antag-1 56.8
CCOC(=O)N1CCN(c2ncnc3c2[nH]c2ccc(OC)cc23)CC1	none
COC(=O)COc1ccc(S(=O)(=O)NCc2ccc3c(c2)OCO3)cc1C	none (no result: TRPML3 ag, TRPN1 ag)
O=C(Cc1c(Cl)cccc1Cl)Nc1ccncc1Cl	none (no result: TRPML3 ag, TRPN1 ag)
CC(=O)Nc1ccc(N2C(=O)c3ccc(C(=O)Nc4nnc(SCc5ccc(F)cc5)s4)cc3C2=O)cc1	none
O=C(O)c1ccc(N2C(=O)c3cccc4c(C(=O)O)ccc(c34)C2=O)cc1	none
Cc1ccc(CN=C(N)Nc2nc(C)cc(C)n2)cc1	none
O=C1OC2(c3ccccc31)c1cc(I)c(O)c(I)c1Oc1c2cc(I)c(O)c1I	OX1R antag-1 91, CHO parental Ca 94, OX1R antag-2 106 (no result: GPR7 antag, TRPML3 ag, TRPN1 ag)
COc1cc2sc3cc(NCCCN4CCOCC4)ccc3c(=O)c2cc1OC	OX1R antag-1 63 (no result: GPR7 antag, TRPML3 ag, TRPN1 ag)
COc1ccc2nc3ccccc3nc2c1NC(=O)c1ccccc1Cl	OX1R antag-1 51
O=C(COC(=O)c1cc([N+](=O)[O-])ccc1NCCO)Nc1cccc(S(=O)(=O)N2CCCC2)c1	none (no result: GPR7 antag, TRPML3 ag, TRPN1 ag)
O=C(c1ccc2c3c(cccc13)C(=O)N(O)C2=O)N1CCCCC1	OX1R antag-1 72
CCCCNc1c(-c2ccc(OC)c(Sc3ccc(OC)cc3)c2)nc2ccccn12	CHO parental Ca 45 (no result: GPR7 antag, TRPML3 ag, TRPN1 ag)
O=C(OCn1ncc(Cl)c(Cl)c1=O)c1ccccc1Cl	none
CCOC(=O)C1CCCCN1S(=O)(=O)c1cc2c(cc1C)NC(=O)CO2 (centres undefined)	none (no result: TRPML3 ag, TRPN1 ag)
Cc1cc2cc(OCc3ccccc3)ccc2n1C	none (no result: TRPML3 ag, TRPN1 ag)
CCOC(=O)C1CCN(C(=O)c2ccc3c(c2)OCO3)CC1	CHO parental Ca 57.0
O=C(O)c1ccc(N2CCCCCC2)c(N2C(=O)c3ccccc3C2=O)c1	none
O=C(Cn1c(-c2ccccc2)noc1=O)Nc1ccc(S(=O)(=O)N2CCOCC2)cc1	none
C/C(=N\NC(=O)c1ccc([N+](=O)[O-])cc1)c1cccc([N+](=O)[O-])c1	OX1R antag-1 64
CCOC(=O)c1cc(-c2ccccc2)sc1NC(=O)C(C)OC(=O)c1cccnc1Cl (centres undefined)	none
CCN(CC)S(=O)(=O)c1ccc2oc(SCC(=O)NC3CC3)nc2c1	none (no result: TRPML3 ag, TRPN1 ag)
O=C(Nc1ccccc1)Nc1ccc(-n2ccc(C(F)(F)F)n2)cc1	CHO parental Ca 41
CCOC(=O)C1=C(C)Nc2ccccc2N=C1NC(=O)c1oc2ccccc2c1COC	OX1R antag-1 30.4 (no result: GPR7 antag, TRPML3 ag, TRPN1 ag)
Oc1ccccc1O	none (no result: GPR7 antag, TRPML3 ag, TRPN1 ag)
O=C(Nc1cccc(C(F)(F)F)c1)Oc1ccc(Cl)c2cccnc12	CHO parental Ca 62, GPR7 antag 32
Cc1ccc(S(=O)(=O)CC(=O)c2ccc3c(c2)OCCO3)cc1	none
O=[N+]([O-])c1ccc(-c2ccc(C=Nc3cccc4ccccc34)o2)cc1	OX1R antag-1 48
COC(=O)c1sccc1NC(=O)c1ccc(C)s1	OX1R antag-1 56
O=C(Nc1ccc(-c2n[nH]c(=S)o2)cc1)c1ccccc1Br	none (no result: TRPML3 ag, TRPN1 ag)
CCCn1c(=N)c(C#N)cc2c(=O)n3ccccc3nc21	OX1R antag-1 47
Cc1cccc(-n2c(=O)c(C#N)cc3c(=O)n4ccccc4nc32)c1	OX1R antag-1 60
CC1(NC(=O)Cc2csc(-c3cccc(Cl)c3)n2)CCS(=O)(=O)C1 (centres undefined)	none (no result: GPR7 antag, TRPML3 ag, TRPN1 ag)
Cc1ccc(-c2cc(C(=O)N3N=C(C(F)F)CC3(O)C(F)F)c3ccccc3n2)cc1C (centres undefined)	CHO parental Ca 45
COc1cc(CNn2c(C)n[nH]c2=S)cc(Cl)c1OCc1ccc(F)cc1	CHO parental Ca 34.6, OX1R antag-2 45.2
O=C(NNC(=O)c1cccc([N+](=O)[O-])c1)c1ccncc1	OX1R antag-1 46
Cc1cc(C)c(NC(=O)c2ccccc2CCc2ccccc2)c(C)c1	OX1R antag-1 41
c1ccc(CNc2ccccn2)cc1	none (no result: TRPML3 ag, TRPN1 ag)
COc1cccc(Nc2nc3ccccc3nc2NS(=O)(=O)c2cccs2)c1	OX1R antag-1 43
O=C(OCn1ncc(Cl)c(Cl)c1=O)c1ccc(F)cc1	CHO parental Ca 32
CC1=CC(C)(C)N(S(=O)(=O)c2ccc(C)cc2)c2cc(C)ccc21	CHO parental Ca 49
Cc1c(NC(=O)C(C)OC(=O)C23CC4CC(CC(Br)(C4)C2)C3)c(=O)n(-c2ccccc2)n1C (centres undefined)	none
O=C(O)c1oc2ccccc2c1CSc1ccc(Cl)cc1	OX1R antag-1 63 (no result: TRPML3 ag, TRPN1 ag)
N#CC1=C2SCC(O)(c3ccccc3)N2C(=O)CC1c1cccs1 (centres undefined)	GPR7 antag 17
CCOC(=O)C1CCCN(C(=O)c2ccc3c(c2)OCO3)C1 (centres undefined)	none
Nc1cc(-c2ccc(Cl)cc2)nn1S(=O)(=O)c1ccccc1	CHO parental Ca 48
CS(=O)(=O)c1ccc2nc(NC(=O)CS(=O)(=O)Cc3ccccc3)sc2c1	OX1R antag-1 71
COc1ccc(CCNCC(O)COc2c(C)cccc2C)cc1OC (centres undefined)	none (no result: OX1R antag-1, CHO parental Ca, OX1R antag-2, TRPML3 ag, TRPN1 ag)
Cc1cc[n+](-c2[nH]c(=O)sc2/C=N/NC([S-])=Nc2ccccc2)cc1	none
COc1ccc(C(=O)/C=C/Nc2ccc(S(=O)(=O)Nc3cccc(C(C)=O)c3)cc2)cc1	OX1R antag-1 70.7, CHO parental Ca 36.4, OX1R antag-2 46.7
O=C(c1ccccc1)c1ccc(OCC(O)CNCc2ccc(F)cc2)cc1 (centres undefined)	none (no result: OX1R antag-1, CHO parental Ca, OX1R antag-2, TRPML3 ag, TRPN1 ag)
CCCn1c(SCC(=O)N2CCOCC2)nnc1-c1ccncc1	none (no result: TRPML3 ag, TRPN1 ag)
COC(=O)Nc1ccc(S(=O)(=O)N2CCC(Cc3ccccc3)CC2)cc1	CHO parental Ca 45
CCCCCN(C(=O)CCC(=O)OCCOc1ccccc1Cl)c1c(N)n(CCCC)c(=O)[nH]c1=O	none (no result: GPR7 antag, TRPML3 ag, TRPN1 ag)
COc1cc([N+](=O)[O-])cc2cc(C(=O)N3CCCC3)c(=O)oc12	none
COc1ccc(-c2c(=O)n(OCc3ccccn3)c3ccccc3[n+]2[O-])cc1OC	OX1R antag-1 55
CCNC(=S)NCc1ccc(Cl)cc1	none
CCOc1ccccc1NC(=O)c1cc(=O)c2ccccc2o1	none (no result: TRPML3 ag, TRPN1 ag)
